APP 5'UTR act = activators of APP 5'UTR luciferase reporter, primary screen, SH-SY5Y cells; SH-SY5Y APP 5'UTR luciferase reporter, luminescence; zero percent = DMSO vehicle wells; activation, % at 2 µM; 190,000 tested, 1% active;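 active means activation above a set limit, based on mean plus 3 SD of controls, cut at about 140% in these data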
NF-kB expr up = activators of NF-kB expression in neurons, primary screen, cell-based, HTS | human neuronal cells, NF-kB reporter expression; hits give high values | fold change at 12.5 µM | 190,000 tested, 1.6% active | AID 1239, 2008; in the data active means fold change above about 3.3
STAT1 inh = STAT1 signaling inhibitors, primary screen, cell-based, HTS, luciferase reporter; NIH 3T3 STAT1-luciferase reporter, IFN-gamma, luminescence; inhibition, % at 5.5 µM; 200,000 tested, 0.35% active;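 active means inhibition above a set limit, the mean inhibition across all tested compounds plus 3 SD, cut at about 34% in these data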;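 further: 0% = IFN-gamma with DMSO and 100% = IFN-gamma with 300 µM nifuroxazide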
STAT3 activator = IL-6 driven STAT3 reporter potentiators, primary screen, U3A cells, luciferase, luminescence, MLSCN library; IL-6 STAT3-luciferase reporter; 100% = signal with IL-6 EC80 alone; activation (% of control), % at 5.6 µM; 190,000 tested, 0.91% active;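 active means activation above the screen-wide mean of compound activation plus 3 SD, cut at about 130% in these data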;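 further: 0% = background luminescence of wells with medium and substrate only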
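System – human U3A cells carrying STAT3-luciferase construct · Probe or stimulus – Interleukin-6, 33 ng/mL · Schedule – compound 1 h, then IL-6 6 h at 37 °C · Signal – luminescence from STAT3-driven luciferase reporter · Evaluation – percent of IL-6-only median luminescence · Benchmarks – IL-6-only high control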
STAT1 activator = STAT1 signaling activators, primary screen, cell-based, HTS, luciferase reporter. NIH 3T3 STAT1-luciferase reporter, IFN-gamma, luminescence; 100% = IFN-gamma alone, no compound. activation (% of control), % at 5.5 µM. 200,000 tested, 2.6% active;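 active means activation above the screen-wide mean activation plus 3 SD, cut at about 130% in these data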;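 further: raw ratio to IFN-gamma control signal so 100% means no change and 0% no light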
STAT3 inh-1 = IL-6 driven STAT3 reporter inhibitors, primary screen, U3A cells, luciferase, luminescence, MLSCN library. IL-6 STAT3-luciferase reporter; host cell line lacks STAT1. inhibition, % at 5.5 µM. 190,000 tested, 0.89% active;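 active means inhibition above the mean inhibition across all screened compounds plus 3 SD, cut at about 44% in these data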;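 further: 0% = DMSO only wells and 100% = 100 µM nifuroxazide control wells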
STAT3 inh-2 = STAT3 reporter inhibitors, retest of hits, confirmation, U3A cells, luciferase, luminescence; shares compounds with STAT3 inh-1; IL-6 STAT3 luciferase reporter; cell line lacks STAT1; inhibition, % at 5.7 µM; 1,200 tested, 45% active;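 active means inhibition above the hit cutoff computed for the primary STAT3 screen, cut at about 44% in these data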;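 further: 0% = IL-6 plus DMSO and 100% = IL-6 plus nifuroxazide control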
NFkB inh 2 = NF-kB reporter inhibitors in human cells, confirmation, counter-screen for STAT3 inhibitor project, cell-based, HEK293T, luciferase, TNF-alpha stimulus | shares compounds with STAT3 inh-1 | TNF-alpha induced | inhibition, % at 5.7 µM | 1,200 tested, 36% active | AID 1308, 2008;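 active means inhibition above the mean of solvent-only control wells plus 3 SD, cutoff set per campaign, cut at about 13% in these data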;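 further: 0% = TNF-alpha with DMSO and 100% = TNF-alpha with MG high control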
STAT1 inh STAT3c = STAT1 reporter inhibitors, IFN-gamma induced, confirmation, counter-screen for STAT3 inhibitor project, cell-based, NIH 3T3, luciferase luminescence; NIH 3T3 STAT1-luciferase reporter; AID 1317, 2008; 1,200 tested, 27% active; shares compounds with STAT3 inh-1; inhibition, % at 5.7 µM;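 active means inhibition above the mean plus 3 SD of solvent-only control wells, limit set per screening run, cut at about 16% in these data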;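 further: 0% = DMSO with IFN-gamma and 100% = nifuroxazide control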
The depositor's hits bear a star; · = not tested or not shown. Compounds with a hit are over-represented: about 5.1% of the library has one in this group of screens.

SMILES | APP 5'UTR act | NF-kB expr up | STAT1 inh | STAT3 activator | STAT1 activator | STAT3 inh-1 | STAT3 inh-2 | NFkB inh 2 | STAT1 inh STAT3c
CCCCC[n+]1cccc2c3ccccc3ccc21 | -16.2 | 0.96 | 30.9 | 42.4 | 70.1 | 72.6* | 66.4* | 20.6* | 24.3*
CCC(C)NC(=O)c1ccc([N+](=O)[O-])c(Cl)c1 (stereo not drawn) | -12.8 | 1.14 | -6.9 | 98.5 | 106.3 | 0.3 | · | · | ·
CC1CCN(S(=O)(=O)c2ccc(Oc3ccc([N+](=O)[O-])cc3)cc2)CC1 | -7.9 | 0.73 | 12.5 | 67.6 | 88.8 | 47.2* | 18.1 | -2.7 | 0.5
O=C(CNC(=O)c1ccccc1F)OCc1nc2ccccc2s1 | 13.1 | 1.03 | -21.1 | 129.5 | 117.5 | -31.0 | · | · | ·
O=C(c1ccccc1)c1cnc(-c2ccccc2)s1 | 156.8* | 9.91* | -33.0 | 58.8 | 130.0* | 52.1* | 16.9 | -30.5 | -76.8
CC(=O)OCC(=O)[C@@]1(O)CC[C@H]2[C@@H]3CCC4=CC(=O)CC[C@]4(C)[C@H]3[C@@H](O)C[C@@]21C | 59.0 | 0.5 | -18.7 | 94.5 | 117.0 | 8.5 | · | · | ·
O=C(Nc1nnc(-c2ccco2)s1)c1ccccc1 | 161.2* | 4.17* | -28.3 | 64.3 | 125.1 | 47.4* | 13.2 | -29.3 | -100.3
CNC(=S)NCC(O)c1ccc([N+](=O)[O-])cc1 (stereo not drawn) | -0.8 | 1.62 | -1.2 | 102.7 | 101.0 | 1.8 | · | · | ·
CCN(CC)S(=O)(=O)c1ccc(NC(=O)c2ccc(N(C)S(C)(=O)=O)cc2)cc1 | -1.7 | 1.05 | 4.3 | 34.8 | 101.1 | 80.5* | 71.7* | 29.5* | 7.0
O=Nc1c2cc(-c3ccccc3)[nH]nc-2c2ccccc12 | 100.9 | 4.75* | -6.0 | 23.4 | 105.4 | 98.5* | 48.2* | 30.0* | -16.7
CS(=O)(=O)N(CC(=O)Nc1ccc(CC#N)cc1)c1ccc(C23CC4CC(CC(C4)C2)C3)cc1 | 0.3 | 1.44 | -7.9 | 114.2 | 104.4 | -5.5 | · | · | ·
CCCOc1ccc(Cn2cnc3ccccc32)cc1 | -1.6 | 0.68 | 14.5 | 62.5 | 86.6 | 47.6* | 28.7 | -1.1 | 7.3
Cc1ccc(O)c(C2=NCCNC(C(F)(F)F)=C2)c1 | -2.1 | 1.15 | -9.6 | 100.5 | 108.9 | -3.7 | · | · | ·
CCN(CC)c1ccc(Nc2nc(N3CCOCC3)c3ccccc3n2)cc1 | -20.5 | 0.84 | 20.2 | 60.6 | 81.4 | 49.2* | 40.8 | 8.9 | 15.0
Cc1ccc(N(CC(=O)NC(C)(C)C)C(=O)CNC(=O)c2cccs2)c(C)c1 | 6.3 | 1.01 | 2.7 | 103.6 | 98.0 | -1.9 | · | · | ·
O=C(Nc1ccc(-c2nc3ccccc3s2)cc1)C1=COCCO1 | 101.9 | 1.42 | -29.6 | 54.7 | 126.3 | 53.7* | 77.2* | 59.8* | 31.4*
COc1cccc(-c2cc(C(=O)Nc3cc(C)n(Cc4ccc(Cl)cc4)n3)no2)c1 | 3.5 | 1.03 | -4.8 | 57.7 | 103.3 | 55.0* | 69.8* | 19.9* | -2.6
O=C(Nc1ccc2c(c1)nc1n2CCSC1)c1ccco1 | 110.2 | 2.82 | 4.1 | 50.6 | 96.2 | 63.2* | 23.7 | -16.4 | -38.5
